According to paper PMC7869823 (Bioorganic & medicinal chemistry, 2020):
Values joined by “and” are separate entries in the source; they are usually repeats but may differ in a detail not shown here. Identical values can stand only once.

Tests used:
[1] = biological target: sea urchin NAADP receptor; assay: Ca2+ release in sea urchin egg homogenates; assay type: biochemical; conditions: compared to NAADP
[2] = tested on: sea urchin NAADP receptor; assay: Sub-threshold receptor desensitization in sea urchin egg homogenates; assay type: biochemical; conditions: compared to NAADP
In short: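 Sea urchin egg homogenates were exposed to increasing sub-threshold concentrations of test compound or NAADP, and time-dependent desensitization was probed by subsequent addition of 1 μM NAADP. Ca2+ release was read as peak fluo-3 fluorescence. IC50 was derived from the concentration-response and compared with that of NAADP.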

cultured human cells = conditions: low concentrations, microinjected; cited from earlier work
[3] = tested on: NAADP 23–24 kDa binding protein(s); conditions: cited from earlier work

Row | Compound | EC50 relative to NAADP (fold greater / fold less potent as an agonist) [1] | decrease in desensitization potency relative to NAADP [2] | Ca2+ release in cultured human cells (cultured human cells) | photolabeling of NAADP binding protein(s) [3]
1 | C#Cc1nc2c(N)ncnc2n1[C@@H]1O[C@H](COP(=O)(O)OP(=O)(O)OC[C@H]2O[C@@H]([n+]3cccc(C(=O)[O-])c3)[C@H](O)[C@@H]2O)[C@@H](O)[C@H]1OP(=O)(O)O [Compound 8, 8-Ethynyl-NAADP] | 89 fold and 90 fold | 86 fold and 90 fold |  | 
2 | C#Cc1nc2c(N)ncnc2n1[C@@H]1O[C@H](COP(=O)(O)OP(=O)(O)OC[C@H]2O[C@@H]([n+]3cc(N=[N+]=[N-])cc(C(=O)[O-])c3)[C@H](O)[C@@H]2O)[C@@H](O)[C@H]1OP(=O)(O)O [Compound 9, 5-N3-8-Ethynyl-NAADP] |  |  | elicit Ca^2+ release | specifically photolabel NAADP 23–24 kDa binding protein(s)
